Assay results reported in ChEMBL document CHEMBL1914330 (Eur J Med Chem, 2011).
Active and inactive are the calls of the source. No cut-off for these calls is given here.

Columns and labels:
FM3A = test: Antiproliferative activity against mouse FM3A cells after 2 days by coulter counter analysis; assay type: functional, cell-based; conditions: 48 h
[1] = Inhibition of bovine brain tubulin polymerization after 20 mins by turbidimetry; set-up: species or system Bos taurus
In short: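 Purified bovine brain tubulin at 10 µM was preincubated with compound in glutamate buffer at 30 °C, then cooled to 0 °C and GTP added. Samples were warmed to 30 °C in a recording spectrophotometer and assembly followed by turbidity.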

LoVo [2] = test: Antiproliferative activity against human LoVo cells after 72 hrs by MTT assay; assay type: functional, cell-based
In short: (§1)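 Cells seeded at 8 × 10³ per well in complete medium and exposed to a range of compound concentrations at 37 °C for 72 h. Viability read by MTT test. IC50 taken as the concentration inhibiting proliferation by 50%.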

[3] = Antiproliferative activity against human vinblastine-resistant CEM/VBL100 cells after 72 hrs by MTT assay; assay type: functional, cell-based; conditions: CEM/VBL100, 72 h; in short: as §1
A549 [4] = test: Antiproliferative activity against human A549 cells after 72 hrs by MTT assay; assay type: functional, cell-based; conditions: A549, 72 h; in short: as §1
HeLa [5] = test: Cell cycle arrest in human HeLa cells at G2/M phase after 24 hrs by propidium iodide staining-based flow cytometry; assay type: functional
In short: (§2)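 HeLa cells treated for 24 h over 0.06–0.5 µM. Cells fixed in ice-cold 70% ethanol, lysed with buffer containing RNase A and 0.1% Triton X-100, and stained with PI. DNA content read by flow cytometry, including the sub-G1 fraction. Mean ± SEM of three independent experiments.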

HeLa [6] = test: Cell cycle arrest in human HeLa cells assessed as decrease in cell accumulation in G1 phase after 24 hrs by propidium iodide staining-based flow cytometry; assay type: functional; in short: as §2
HeLa [7] = test: Cell cycle arrest in human HeLa cells assessed as decrease in cell accumulation in S phase at 0.5 uM after 24 hrs by propidium iodide staining-based flow cytometry; assay type: functional; in short: as §2
HeLa [8] = test: Induction of apoptosis in human HeLa cells assessed as increase in hypodiploid DNA content at subG1-phase after 24 hrs by flow cytometric analysis relative to untreated control; assay type: functional, cell-based; in short: as §2
HeLa [9] = test: Induction of cell cycle arrest at G2/M phase in human HeLa cells assessed as decrease in cyclin B1 expression at 0.25 to 5 uM after 48 hrs by Western blot analysis; assay type: functional, cell-based
In short: (§3)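 HeLa cells treated for 24 or 48 h were washed in cold PBS and lysed on ice for 30 min. Lysates were cleared at 15,000 × g, run on SDS-PAGE and blotted. Membranes were probed 2 h at room temperature with antibodies to the target protein, then peroxidase secondary and ECL. Blots were reprobed for β-actin as loading control.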

HeLa [10] = test: Induction of cell cycle arrest at G2/M phase in human HeLa cells assessed as partial recovery in Cdc2 phosphorylation at Tyr15 at 0.25 to 5 uM after 48 hrs by Western blot analysis; assay type: functional, cell-based; in short: as §3
HeLa [11] = test: Induction of cell cycle arrest at G2/M phase in human HeLa cells assessed as decrease in Cdc25C expression at 0.25 to 5 uM after 24 hrs by Western blot analysis; assay type: functional, cell-based; in short: as §3
HeLa [12] = test: Induction of apoptosis in human HeLa cells assessed as accumulation of late apoptotic cells after 24 hrs by Annexin-V-FITC/propidium iodide staining-based flow cytometric analysis; assay type: functional, cell-based
In short: (§4)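 HeLa cells treated for 24 or 48 h, then labelled with annexin-V-FITC and PI. Analysed by flow cytometry with excitation at 488 nm and emission at 525 nm (FITC) and 585 nm (PI). Quadrants scored as live, early apoptotic, late apoptotic or necrotic. Mean ± SEM of four independent experiments.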

HeLa [13] = test: Induction of apoptosis in human HeLa cells assessed as accumulation of necrotic cells after 24 hrs by Annexin-V-FITC/propidium iodide staining-based flow cytometric analysis; assay type: functional, cell-based; in short: as §4
HeLa [14] = test: Induction of apoptosis in human HeLa cells assessed as accumulation of late apoptotic cells after 48 hrs by Annexin-V-FITC/propidium iodide staining-based flow cytometric analysis; assay type: functional, cell-based; in short: as §4
HeLa [15] = test: Induction of apoptosis in human HeLa cells assessed as loss of mitochondrial membrane potential after 24 to 48 hrs by JC1 staining-based flow cytometric analysis; assay type: functional, cell-based
In short: (§5)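 After 24 or 48 h treatment, HeLa cells were trypsinized and resuspended in HBSS with JC-1 (1 µM). Incubated 10 min at 37 °C, washed, and read by flow cytometry for red (590 nm) aggregate versus green (530 nm) monomer. Mean ± SEM of three experiments.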

HeLa [16] = test: Induction of apoptosis in human HeLa cells assessed as loss of mitochondrial membrane potential at 0.25 to 5 uM by JC1 staining-based flow cytometric analysis; assay type: functional, cell-based; conditions: TDE = time-dependent effect; in short: as §5
HeLa [17] = test: Induction of apoptosis in human HeLa cells assessed as ROS production at 0.25 to 5 uM after 24 to 48 hrs by H2-DCFDA-staining-based flow cytometric analysis; assay type: functional, cell-based
In short: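 HeLa cells treated 24 or 48 h, trypsinized and resuspended in HBSS containing HE (2.5 µM) or H₂DCFDA (0.1 µM). Incubated 10 min at 37 °C, resuspended in HBSS, and ROS read by flow cytometry. Mean ± SEM of three independent experiments.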

HeLa [18] = test: Effect on Bcl2 protein expression in human HeLa cells at 0.25 to 0.5 uM after 24 hrs by Western blot analysis; assay type: functional, cell-based; in short: as §3
HeLa [19] = test: Induction of apoptosis in human HeLa cells assessed as decrease in Bcl2 protein expression at 0.25 to 0.5 uM after 48 hrs by Western blot analysis; assay type: functional, cell-based; in short: as §3
HT-29 [20] = test: Cytotoxicity against human HT-29 cells; assay type: functional, cell-based
HT-29 [21] = test: Antitumor activity against human HT-29 cells xenografted in BALB/c nude mouse assessed as reduction in tumor growth at 100 mg/kg, ip administered 3 times per week for 1 week; assay type: functional; set-up: scale not given: the % may be the effect or the level left; conditions: route intraperitoneal
In short: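 HT-29 cells (1 × 10⁷/mL in serum-free RPMI 1640, 0.2 mL) were injected subcutaneously in the back of nude mice. At about 300 mm³ tumours, 18 mice were randomised to vehicle or drug groups. Drug in DMSO was given i.p. at 0.01 mL/g, 100 mg/kg, three times weekly for one week. Tumour volume = (L × W²)/2 by caliper; body weight also recorded; six mice per group.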

HT-29 [22] = test: Antitumor activity against human HT-29 cells xenografted in BALB/c nude mouse assessed as reduction in tumor mass at 100 mg/kg, ip administered 3 times per week for 1 week; assay type: functional, organism-based; set-up: dose 100 mg/kg
Mus musculus = test: Toxicity in nude BALB/c mouse xenografted with human HT-29 cells assessed as weight changes at 100 mg/kg, ip administered 3 times per week for 1 week; assay type: organism-based; set-up: dose 100 mg/kg, route intraperitoneal; conditions: in vivo, 168 h
In short: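 HT-29 cells in log phase, suspended at 1 × 10⁷ cells/mL in serum-free RPMI 1640, 0.2 mL injected subcutaneously into the back of nude mice. At about 300 mm³, mice were randomised to vehicle or treatment groups (six per group). The compound was given in DMSO by i.p. injection at 0.01 mL/g body weight. Body weight was recorded on set days; mice were euthanised after 23 days.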

LoVo [23] = test: Ratio of IC50 for doxorubicin-resistant human LoVo cells to IC50 for human LoVo cells; assay type: functional
A549 [24] = test: Ratio of IC50 for taxol-resistant human A549-T12 cells to IC50 for human A549 cells; assay type: functional

Question: Which IC50 (FM3A) does the source give for `COc1cc(C(=O)c2sc(N3CCCC3)nc2N)cc(OC)c1OC` here?
Answer: The IC50 was 180 nM.

Question: What about the IC50 [1] of the same compound?
Answer: Its IC50 is 1300 nM.

Question: And the IC50 (LoVo [2])?
Answer: The IC50 was 100 nM.

Question: What about the IC50 [3] of the same compound?
Answer: The IC50 was 10 nM.

Question: And the IC50 (A549 [4])?
Answer: The IC50 was 37 nM.

Question: What about the Activity (HeLa [5]) of the same compound?
Answer: Its Activity is “Dose-dependent effect”.

Question: And the Activity (HeLa [6])?
Answer: Its Activity is “Dose-dependent effect”.

Question: What about the Activity (HeLa [7]) of the same compound?
Answer: The Activity was “Active”.

Question: What about the Activity (HeLa [8]) of the same compound?
Answer: Its Activity is “Dose-dependent effect”.

Question: What about the Activity (HeLa [9]) of the same compound?
Answer: The Activity was “inactive”.

Question: And the Activity (HeLa [10])?
Answer: Its Activity is “inactive”.

Question: What about the Activity (HeLa [11]) of the same compound?
Answer: The Activity was “Active”.

Question: What about the Activity (HeLa [12]) of the same compound?
Answer: The Activity was “Dose-dependent effect”.

Question: And the Activity (HeLa [13])?
Answer: The Activity was “Dose-dependent effect”.

Question: And the Activity (HeLa [14])?
Answer: The Activity was “Active”.

Question: What about the Activity (HeLa [15]) of the same compound?
Answer: The Activity was “Dose-dependent effect”.

Question: And the Activity (HeLa [16])?
Answer: Its Activity is “tde”.

Question: What about the Activity (HeLa [17]) of the same compound?
Answer: Its Activity is “Active”.

Question: And the Activity (HeLa [18])?
Answer: The Activity was “inactive”.

Question: And the Activity (HeLa [19])?
Answer: The Activity was “Active”.

Question: And the IC50 (HT-29 [20])?
Answer: Its IC50 is 20 nM.

Question: And the Activity (HT-29 [21])?
Answer: Its Activity is 58%.

Question: And the Activity (HT-29 [22])?
Answer: Its Activity is “Active”.

Question: And the Activity (Mus musculus)?
Answer: The Activity was “Non-toxic”.

Question: And the “Ratio IC50” value (LoVo [23])?
Answer: Its value is 4.3.

Question: And the “Ratio IC50” value (A549 [24])?
Answer: The value was 4.3.
